Rev-erbA mod: modulators of Rev-erb alpha DNA binding, primary screen, biochemical, FITC-DNA, fluorescence polarization, uHTS; Nuclear receptor subfamily 1 group D member 1 (Homo sapiens), P20393; Rev-erbα–FITC-DNA binding, 90 min; activity, % at 10 µM; 0.79% of 370,000 active;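 active means activity above about 14%, limit read from the data; passing the limit was not always enough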;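 further: 0% = DMSO wells with 35 nM protein and 100% = DMSO wells with 750 nM protein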
NR2E3 ag-1: NR2E3 agonists in two-hybrid cells, primary screen, cell-based, luminescence, CHO-S, Gal4-NCOR/VP16-NR2E3; Photoreceptor-specific nuclear receptor (Homo sapiens), Q9Y5X4; AID 602229, 2012; luciferase; inhibition of corepressor binding, % at 3.98 µM; 0.35% of 360,000 active;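 active means inhibition above the mean of all tested compounds plus 3 SD, cut at about 70% in these data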;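 further: 0% = DMSO with NR2E3 transfected cells and 100% = cells lacking NR2E3 construct; higher means lower luciferase signal from less NR2E3 corepressor binding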
Target sequence (Q9Y5X4 whole entry, looked up, the tested form may be a part): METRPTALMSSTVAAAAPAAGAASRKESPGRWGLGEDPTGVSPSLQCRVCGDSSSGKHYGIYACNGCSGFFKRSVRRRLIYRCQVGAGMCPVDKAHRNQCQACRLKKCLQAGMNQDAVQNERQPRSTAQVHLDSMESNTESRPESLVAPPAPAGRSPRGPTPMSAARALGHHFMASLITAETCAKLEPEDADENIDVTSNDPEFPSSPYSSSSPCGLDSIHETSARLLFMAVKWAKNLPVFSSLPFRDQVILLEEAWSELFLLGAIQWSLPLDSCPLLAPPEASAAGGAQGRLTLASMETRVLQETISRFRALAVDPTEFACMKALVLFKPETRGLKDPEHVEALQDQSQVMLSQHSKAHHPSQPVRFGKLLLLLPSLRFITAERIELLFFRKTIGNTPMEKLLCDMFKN
NR2E3 ag-2: inhibitors of NR2E3-RetCOR corepressor binding, primary screen, NR2E3 agonist project, biochemical, TR-FRET, GST-NR2E3, biotin-RetCOR; Photoreceptor-specific nuclear receptor (Homo sapiens), Q9Y5X4; 1536-well; inhibition of corepressor binding, % at 4.78 µM; 0.12% of 320,000 active; AID 2300, 2010;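 active means percent inhibition above the cutoff of mean plus 3 SD of all tested compounds, set per screening campaign, cut at about 20% in these data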;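 further: 0% = DMSO wells and 100% = biotin wells as full block of FRET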
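system = GST-tagged NR2E3 plus biotinylated RetCOR corepressor | input = 1.35 nM GST-NR2E3 | also added = 7 nM biotin-RetCOR | schedule = 5 h incubation at 4 °C | measured by = TR-FRET with europium anti-GST and streptavidin-D2, 340 nm excitation | read-out = percent loss of FRET ratio relative to control wells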
PG9 Ab binder: binders of HIV-1 gp120 antibody PG9, primary screen, biochemical, TR-FRET; inhibition, % at 6.7 µM; 0.43% of 360,000 active; TR-FRET gp120-PG9 antibody binding; HIV-1 gp120 / PG9 antibody interaction; in the data active means inhibition above about 8.5%
PG9 bind confirm: binders of anti-gp120 antibody PG9, confirmation, biochemical, TR-FRET | AID 651571, 2012 | shares compounds with PG9 Ab binder | 90% of 1,500 active | inhibition, % at 6.7 µM | TR-FRET PG9 antibody binding; in the data active means inhibition above about 9%
PGV04 Ab binding: binders of control antibody PGV04, counter-screen for PG9 antibody binder project, biochemical, TR-FRET, distinct HIV envelope site | inhibition, % at 6.7 µM | shares compounds with PG9 Ab binder | 95% of 1,500 active | TR-FRET PGV04 antibody-gp120 binding; in the data active means inhibition above about 9.5%
PG9 bind DR: small-molecule binders of antibody PG9, dose response, biochemical, TR-FRET, HIV-1 gp120 antibody | shares compounds with PG9 Ab binder | TR-FRET PG9 antibody-gp120 binding inhibition | IC50, µM | 95 tested, under 10 active | AID 651848, 2012; in the data active means IC50 below about 10 µM
PGV04 binding DR: binders of control antibody PGV04, dose response, counter-screen for PG9 antibody binder project, biochemical, TR-FRET, distinct HIV envelope site; shares compounds with PG9 Ab binder; TR-FRET binding to control antibody PGV04; IC50, µM; 20% of 95 active
PG126 binding DR: binders of control antibody PG126, dose response, counter-screen for PG9 antibody binder project, biochemical, TR-FRET, distinct HIV envelope site | shares compounds with PG9 Ab binder | TR-FRET binding to antibody PG126, counterscreen | IC50, µM | 20% of 95 active | AID 651939, 2012
* = called active by the depositor; i = inactive; nt = no result shown. An excerpt weighted towards active compounds, which were near 1.4% of everything screened. Unless noted, no stated cut-off is given here; in the data, active means IC50 below about 9 µM; inactive means the rest.

SMILES	Rev-erbA mod	NR2E3 ag-1	NR2E3 ag-2	PG9 Ab binder	PG9 bind confirm	PGV04 Ab binding	others
CSc1ccc(C=NNC(=O)c2cc(-c3ccc(Cl)cc3)n[nH]2)cc1	-4	nt	nt	nt	nt	nt
CCOc1cc2[nH]c(=S)n(Cc3ccc(C(=O)NCCCOC)cc3)c(=O)c2cc1OCC	13	-14	-1	23*	8	13*
COc1ccc(C(=O)CSc2nc(N)nc(SC)c2C#N)cc1	8	-4	3	21*	23*	28*
COCCNC(=O)c1c[nH]c2ccc(S(=O)(=O)Nc3ccccc3F)cc2c1=O	-1	-11	4	9.6*	22*	23*
CC(=O)Nc1ccc(S(=O)(=O)Nc2nc3ccccc3nc2-n2ccc(=NC(=O)c3ccc(F)cc3)cc2)cc1	9	-2	0	41*	50*	81*
COc1ccc(-n2nnnc2SCC(=O)c2cccc(OC)c2)cc1	9	-5	1	-1	nt	nt
CC(=O)c1cn(CC(=O)Nc2ccc(C)cc2)c2ccccc12	13	20	3	17*	24*	32*
Cc1ccccc1NC(=O)c1sc2nc3c(c(-c4ccco4)c2c1N)CCCC3	4	-32	-2	71*	62*	71*
COc1ccc(NC(=O)NNC(=O)COc2ccc3ccccc3c2)cc1OC	2	-41	0	0	nt	nt
CC(=O)OCC(=O)[C@@]12OC3(CCCC3)O[C@@H]1CC1C3CCC4=CC(=O)C=C[C@]4(C)[C@@]3(F)[C@@H](O)C[C@@]12C (stereo partly specified)	1	nt	nt	nt	nt	nt
Brc1ccc(Br)c2cnccc12	18	-41	nt	13*	26*	35*
O=C(c1ccc([N+](=O)[O-])o1)N1CCN(c2nc3c(Cl)cccc3s2)CC1	1	-18	2	-1	nt	nt
COC(=O)[C@]1(CNC(=O)C(F)(F)F)CC(=O)N(C)[C@@H]1c1ccccc1	-6	nt	nt	nt	nt	nt
Cc1ccc(-n2c(SCc3c(Cl)cccc3Cl)nnc2-c2ccco2)cc1	-3	nt	nt	nt	nt	nt
CC(=O)Nc1ccc(Br)c2ccccc12	-1	-26	11	11*	22*	23*
CCOc1ccc(S(=O)(=O)Nc2nc3ccccc3nc2-n2ccc(=NC(=O)c3cccs3)cc2)cc1	9	-14	5	20*	31*	73*
COC(=O)c1ccc(OCC(=O)Nc2nn(-c3ccccc3)nc2C(N)=O)cc1	15	-15	6	12*	30*	34*
Cc1cccc(C(=O)OCC(=O)Nc2c(C)nn(-c3ccccc3)c2C)c1O	6	5	1	0	nt	nt
COc1cccc(C2/C(=C(\O)c3ccc(OC)c(OC)c3)C(=O)C(=O)N2c2cc(C)on2)c1 (stereo unspecified)	1	-34	8	14*	25*	34*
COC(=O)c1cccc(Cn2ccc3ccc(-c4ccc5ccn(C(=O)c6ccccc6)c5c4)cc32)c1	17	nt	nt	nt	nt	nt
COc1ccc2[nH]c3c(N4CCc5ccccc5C4)ncnc3c2c1	-4	-23	-3	-1	nt	nt
CC(C)(C)OC(=O)NCCCCCNC(=O)c1nc[nH]c1C(=O)NCc1ccc(CNC(=O)OC(C)(C)C)cc1	1	79*	nt	-1	nt	nt
Fc1ccc2[nH]c3c(Cl)ncnc3c2c1	-6	7	4	0	nt	nt
COc1cccc(NC(=O)N2CC[C@@H]3[C@H]2c2cc(-c4cccc(C#N)c4)ccc2N(C)[C@@H]3CO)c1	3	nt	nt	nt	nt	nt
CCOC(=O)C1=NOC(C(=O)NCCO)(C(=O)C2CC2)C1 (stereo unspecified)	-3	nt	nt	nt	nt	nt
SMILES	Rev-erbA mod	NR2E3 ag-1	NR2E3 ag-2	PG9 Ab binder	PG9 bind confirm	PGV04 Ab binding	others
COc1ccc(/C(C)=N/N=C(N)N)c(O)c1	3	-9	-1	0	nt	nt
COc1cccc2c1C(=O)c1c(O)c3c(c(O)c1C2=O)C[C@@](O)(C(=O)CO)C[C@@H]3OC1C[C@H](N)[C@H](O)[C@H](C)O1 (stereo partly specified)	2	nt	nt	nt	nt	nt
Cc1ccc(Cn2c(C3CCCN3c3nc(-c4cc(Cl)c(N)c(Cl)c4)cs3)nc3cc(Cl)c(Cl)cc32)cc1 (stereo unspecified)	-4	-16	-1	9.7*	14*	22*
COC(=O)c1ccccc1NC(=O)c1cccc(NC(=O)CSCc2ccccc2)c1C	15	24	4	33*	28*	43*
Cc1nc(CS(=O)(=O)c2ccccc2)cc(Sc2ccc(Cl)cc2Cl)n1	-4	-84	0	-2	nt	nt
O=C(Nc1nc2c(F)cc(F)cc2s1)C1CCN(C(=O)c2ccc(F)cc2)CC1	6	-71	-2	9.1*	9.7*	17*
Cc1cc(SCC(=O)NC2CCCCC2)nc2ccccc12	9	5	17	18*	22*	27*
CSCCC(Nc1ncnc2ccc(Br)cc12)C(=O)O (stereo unspecified)	2	3	13	13*	20*	20*
COc1ccccc1C1C(C(=O)c2cc3ccccc3o2)=C(O)C(=O)N1CCN(C)C (stereo unspecified)	2	6	18	13*	24*	34*
Nc1ccc(S(=O)(=O)N2CCc3ccccc32)cc1	5	14	4	1	nt	nt
CCn1c(-c2ccsc2)nc2c1c(=O)[nH]c(=O)n2Cc1ccccc1	10	11	-2	22*	39*	54*
COc1ccc(Cl)cc1-c1n[nH]c(=S)o1	3	-16	10	37*	36*	48*
CC(C)(C)N1Cc2nnn(Cc3ccccc3)c2-c2cc(N3CCCCC3)ccc2S1(=O)=O	2	nt	nt	nt	nt	nt
CSc1ccccc1-c1n[nH]c(=S)o1	-3	-3	nt	35*	40*	52*
COC(=O)C1CN(CC(C)C)CCS(=O)(=O)N1Cc1ccc(C(F)(F)F)cc1 (stereo unspecified)	1	nt	nt	nt	nt	nt
Clc1ccccc1NN(Cc1ccccn1)c1ccccc1Cl	2	-12	nt	1	nt	nt
Cc1ccc(Nc2nc3ccccc3nc2-n2nc(C)cc2C)cc1	4	-16	1	0	nt	nt
